Published values pooled from the literature.
Lines come from different studies, so protocols differ.
CDK19: Cyclin-dependent kinase 19 (CDK19, Homo sapiens, UniProt Q9BWU1)
CDK19 with cyclin C: Cyclin-dependent kinase 19, with cyclin C (CDK19, Homo sapiens, UniProt Q9BWU1)

C[C@@H]1CCN(c2nccc(-c3cnn4ncccc34)n2)C1  remaining binding (CDK19; binding; 1 µM): 97%
O=C(Nc1cnn(-c2csc(C(=O)NC3COC3)c2)c1)Nc1c(F)cccc1Cl  remaining activity (CDK19 with cyclin C; enzyme activity, inhibitor; 5 µM): 96.2%
Cc1ccc(C(=O)Nc2ccc(CN3CCN(C)CC3)c(C(F)(F)F)c2)cc1C#Cc1cnc2cccnn12  remaining activity (CDK19; enzyme activity, inhibitor; 23.5 nM): 31%
C[C@@H]1CN(c2ccc3ncc(-c4ccc5[nH]nc(C6CC6)c5c4)n3n2)C[C@H](C)O1  remaining binding (CDK19; binding, competition with immobilised ligand; 0.5 µM): 13%
CN1CCN(C(=O)c2ccc3cc(CCNc4ccnc5ccc(C#N)cc45)ccc3c2)CC1  inhibition (CDK19; binding, competition with immobilised ligand; 2 µM): > 85%
CC(C)(C)c1nc2c(s1)c1nc(N)ncc1c1ccc(NS(=O)(=O)c3c(F)cccc3F)c(F)c12  remaining activity (CDK19 with cyclin C; enzyme activity, inhibitor, radiometric; 1 µM): 98%
F[C@@H]1CCN(c2nccc(-c3cnn4ncccc34)n2)C1  remaining binding (CDK19; binding; 1 µM): 100%
CC(C)(C)c1nc(-c2cccc(NS(=O)(=O)c3c(F)cccc3F)c2F)c(-c2ccnc(N)n2)s1  remaining activity (CDK19 with cyclin C; enzyme activity, inhibitor, radiometric; 1 µM): 94%
Cc1sc(C(=O)NC2COC2)cc1-n1cc(NC(=O)Nc2c(F)cccc2Cl)cn1  remaining activity (CDK19 with cyclin C; enzyme activity, inhibitor; 10 µM): 98.1%
